Among the data in the array DNA melting data of Ke et al. (doi:10.1101/2024.01.08.574731) are Tm and folding enthalpy values, retold here.

Data set [1] is described as follows: melting temperature; fluorescence melt of hairpins on a sequencing array, two-state fit, raised by 9.35 °C to match UV melts. The note with it: sodium 0.088 M. The procedure, abridged:
(§1)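 Cy3 signals were normalised both to pre-quench Cy3 and to control constructs. They came from library hairpins carrying annealed Cy3 and quencher oligos on a sequenced MiSeq flow cell, imaged in 50 mM Na-HEPES pH 8.0, 25 mM NaCl, in 2.5 °C steps up to 60 °C. Bootstrapped two-state fits gave melting temperature and folding enthalpy, and four replicates were combined by inverse variance. Fitted temperatures were then raised by 9.35 °C to match UV melts.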

The nature of data set [2]: folding enthalpy; higher = less favourable; fluorescence melt of hairpins on a sequencing array, two-state fit. The note with it: sodium 0.088 M. The gist of the method:
as §1

Consider GCGTTTTTACGC ((((....)))), for which the Tm in data set [1] came to 55.2 °C. In data set [2], the folding enthalpy is -26.9 kcal/mol.

Consider GGCAAGGGAAACCTTACC ((.((((....)))).)), for which, in data set [1], the Tm amounted to 37.4 °C. Further, the folding enthalpy in data set [2] was -29.2 kcal/mol.

As to GATCAGCTGGCTGATC ((((((....)))))), in data set [1], the Tm was 64.4 °C. The folding enthalpy in data set [2] was -34.1 kcal/mol.

As for GATCACCCATGTGATC ((((((....)))))), the Tm in data set [1] came out at 55.7 °C. In addition, in data set [2], the folding enthalpy was -33.8 kcal/mol.

With GGCAAAGGAAACTTCGCC (((.(((....))).))), in data set [1], the Tm was 41 °C. Further, in data set [2], the folding enthalpy was -29.7 kcal/mol.

Take CGTCCGGAAACGGCCACG ((((((....)))..))): in data set [1], the Tm came out at 33.1 °C. The folding enthalpy in data set [2] was -13 kcal/mol.

For the sequence GATCATGGAAATGATC ((((((....)))))), in data set [1], the Tm is 52.4 °C. In data set [2], the folding enthalpy is -36 kcal/mol.

As to GACATTGCGAAAGCAGTC (((..(((....)))))), the Tm in data set [1] came out at 32.4 °C. In data set [2], the folding enthalpy is -10 kcal/mol.

Turning to GCGCGCGAAAGCGCCCGC ((((((....)))..))), the Tm in data set [1] amounted to 45.8 °C. For the same sequence, the folding enthalpy in data set [2] is -9.74 kcal/mol.

For GCTACACCGAAAGGTAGC (((..(((....)))))), the Tm in data set [1] was determined as 47.1 °C. Further, in data set [2], the folding enthalpy is -22.7 kcal/mol.

Consider GATCCTTTAAAGGATC ((((((....)))))), for which the Tm in data set [1] was 53.4 °C. In data set [2], the folding enthalpy was -40.9 kcal/mol.

With GATCATGATAATGATC ((((((....)))))), the Tm in data set [1] is 55.4 °C. For the same sequence, in data set [2], the folding enthalpy is -48.7 kcal/mol.

For the sequence GGGGCTGGAAACAACCCC ((((.((....)).)))), the Tm in data set [1] worked out at 49.2 °C. For the same sequence, in data set [2], the folding enthalpy is -41.2 kcal/mol.

As for GATCGGAGACCCGATC ((((((....)))))), the Tm in data set [1] was 53 °C. The folding enthalpy in data set [2] is -36.6 kcal/mol.

For GATTACCCGAAAGGGATC (((..(((....)))))), in data set [1], the Tm stood at 26.3 °C. Besides, the folding enthalpy in data set [2] was -12.1 kcal/mol.

Regarding GGCTATGCGAAAGCAGCC (((..(((....)))))), in data set [1], the Tm turned out to be 55.6 °C. In data set [2], the folding enthalpy was -27.3 kcal/mol.

With GGGTGCGAAAGCAAACCC ((((((....)))..))), the Tm in data set [1] was 55.9 °C. The folding enthalpy in data set [2] was -29.3 kcal/mol.

In the case of TTGTTGAAAAACAA (((((....))))), the Tm in data set [1] was 30.7 °C. Further, in data set [2], the folding enthalpy is -11.4 kcal/mol.

As for ACTCCGAAAGGAGT (((((....))))), the Tm in data set [1] worked out at 68.8 °C. The folding enthalpy in data set [2] was -20.5 kcal/mol.

On to GGAGATGAAAATCTCC ((((((....)))))), for which the Tm in data set [1] worked out at 57.6 °C. Also, in data set [2], the folding enthalpy was -36.2 kcal/mol.

As for GCGGGAGGAAACCCCCAC (.(((.(....).))).), in data set [1], the Tm amounted to 27.7 °C. Besides, the folding enthalpy in data set [2] was -10.6 kcal/mol.

In the case of GTTTTCGAAAGAATAAC ((((((....))).))), the Tm in data set [1] turned out to be 31.2 °C. For the same sequence, the folding enthalpy in data set [2] is -12.9 kcal/mol.

As to GGAGATCGAAAGATATCC (((.(((....))).))), the Tm in data set [1] is 49.6 °C. In addition, the folding enthalpy in data set [2] was -43.2 kcal/mol.

With GGCGAAGGAAACTTCGTC (.(((((....))))).), the Tm in data set [1] is 53.1 °C. Moreover, the folding enthalpy in data set [2] was -35.7 kcal/mol.

Regarding GTCAGCGAAAGCTTCGAC ((((((....)))..))), the Tm in data set [1] came out at 32.3 °C. The folding enthalpy in data set [2] was -12 kcal/mol.

Take GATCTGCTCACAGATC ((((((....)))))): the Tm in data set [1] is 51.6 °C. For the same sequence, in data set [2], the folding enthalpy is -36.9 kcal/mol.

GCACTGCGAAAGCAGAGC ((.((((....)))).)): the Tm in data set [1] was 65.9 °C. Further, the folding enthalpy in data set [2] was -20.7 kcal/mol.

With GGAATTCGAAAGAAGTCC (((.(((....))).))), the Tm in data set [1] amounted to 49.2 °C. In addition, in data set [2], the folding enthalpy was -37.5 kcal/mol.

In the case of GATCCGAGAACGGATC ((((((....)))))), the Tm in data set [1] was 54.5 °C. Moreover, the folding enthalpy in data set [2] was -37.4 kcal/mol.

For the sequence GATCGATAGGTCGATC ((((((....)))))), the Tm in data set [1] was determined as 53 °C. The folding enthalpy in data set [2] is -42.2 kcal/mol.

As to GTGCCCGGAAACAGGCAC (((((.(....).))))), in data set [1], the Tm worked out at 54.9 °C. The folding enthalpy in data set [2] was -40.4 kcal/mol.

On to GATCCAGGAAACCGGATC (((((.(....).))))), for which the Tm in data set [1] was determined as 45.7 °C. Besides, in data set [2], the folding enthalpy was -33.3 kcal/mol.

Regarding AACCAGAAATGGTT (((((....))))), the Tm in data set [1] stood at 40.2 °C. Moreover, the folding enthalpy in data set [2] was -14.8 kcal/mol.

Regarding GATCTTAACGAAGATC ((((((....)))))), in data set [1], the Tm amounted to 40 °C. Also, in data set [2], the folding enthalpy was -29.9 kcal/mol.

As for GCAGCAGGAAACTACTGC ((((.((....)).)))), the Tm in data set [1] came to 45.5 °C. Also, the folding enthalpy in data set [2] is -30.5 kcal/mol.

For GATCATCTTTATGATC ((((((....)))))), in data set [1], the Tm turned out to be 47.9 °C. Also, the folding enthalpy in data set [2] was -32.3 kcal/mol.

On to GAAGGGGGAAACCTCTTC ((((.((....)).)))), for which the Tm in data set [1] was 43.1 °C. For the same sequence, the folding enthalpy in data set [2] is -27.7 kcal/mol.
